Test system: Fibroblast
Test: Multiplex assay against human fibroblast
Type: toxicity, cell-based
How it was run: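 Live cells carried four stains from seeding: Hoechst33342, BioTracker Green Microtubule Cytoskeleton Dye, MitoTracker Red and Annexin V Alexa Fluor 680. They were imaged on a CQ1 microscope at 37°C and 5% CO2 after compound addition. Using CellPathfinder machine-learning gating, cells were split into Hoechst high-intensity objects or normal cells, normal cells into healthy, pyknosed or fragmented nuclei, and pyknosed cells into mitotic or apoptotic; tubulin, mitochondrial-mass and membrane-permeability phenotypes are per cents of healthy-nucleus cells.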

[1] = 12 h, 1 µM, compound concentration 1 uM, replicate 1
[2] = 12 h, 1 µM, compound concentration 1 uM, replicate 2
[3] = 12 h, 10 µM, compound concentration 10 uM, replicate 1
[4] = 12 h, 10 µM, compound concentration 10 uM, replicate 2
[5] = 24 h, 1 µM, compound concentration 1 uM, replicate 1
[6] = 24 h, 1 µM, compound concentration 1 uM, replicate 2
[7] = 24 h, 10 µM, compound concentration 10 uM, replicate 1
[8] = 24 h, 10 µM, compound concentration 10 uM, replicate 2
[9] = 48 h, 1 µM, compound concentration 1 uM, replicate 1
[10] = 48 h, 1 µM, compound concentration 1 uM, replicate 2
[11] = 48 h, 10 µM, compound concentration 10 uM, replicate 1
[12] = 48 h, 10 µM, compound concentration 10 uM, replicate 2

CN(C)CC#Cc1ccc(OCCCc2sc(N3CCc4cccc(C(=O)Nc5nc6ccccc6s5)c4C3)nc2C(=O)O)c(F)c1 [A-1155463]
Population Apoptotic (%) [1]: 74% | Population Fragmented Nuclei (%) [1]: 27% | Population Healthy Nuclei (%) [1]: 44% | Population Hoechst High Intensity Objects (%) [1]: 12% | Population Membrane Permeable-Phenotype (%) [1]: 30% | Population Mitochondria Different-Phenotype (%) [1]: 9% | Population Mitotic Cells (%) [1]: 25% | Population Normal (%) [1]: 87% | Population Pyknosed Nuclei (%) [1]: 27% | Population Tubulin-Different-Phenotype (%) [1]: 46% | Total Cell Count [1]: 111 | Population Apoptotic (%) [2]: 66% | Population Fragmented Nuclei (%) [2]: 39% | Population Healthy Nuclei (%) [2]: 53% | Population Hoechst High Intensity Objects (%) [2]: 4% | Population Membrane Permeable-Phenotype (%) [2]: 13% | Population Mitochondria Different-Phenotype (%) [2]: 31% | Population Mitotic Cells (%) [2]: 33% | Population Normal (%) [2]: 95% | Population Pyknosed Nuclei (%) [2]: 7% | Population Tubulin-Different-Phenotype (%) [2]: 27% | Total Cell Count [2]: 86 | Population Apoptotic (%) [3]: 63% | Population Fragmented Nuclei (%) [3]: 24% | Population Healthy Nuclei (%) [3]: 41% | Population Hoechst High Intensity Objects (%) [3]: 11% | Population Membrane Permeable-Phenotype (%) [3]: 42% | Population Mitochondria Different-Phenotype (%) [3]: 4% | Population Mitotic Cells (%) [3]: 36% | Population Normal (%) [3]: 88% | Population Pyknosed Nuclei (%) [3]: 33% | Population Tubulin-Different-Phenotype (%) [3]: 74% | Total Cell Count [3]: 173 | Population Apoptotic (%) [4]: 86% | Population Fragmented Nuclei (%) [4]: 33% | Population Healthy Nuclei (%) [4]: 42% | Population Hoechst High Intensity Objects (%) [4]: 5% | Population Membrane Permeable-Phenotype (%) [4]: 24% | Population Mitochondria Different-Phenotype (%) [4]: 16% | Population Mitotic Cells (%) [4]: 13% | Population Normal (%) [4]: 94% | Population Pyknosed Nuclei (%) [4]: 23% | Population Tubulin-Different-Phenotype (%) [4]: 25% | Total Cell Count [4]: 133 | Population Apoptotic (%) [5]: 62% | Population Fragmented Nuclei (%) [5]: 30% | Population Healthy Nuclei (%) [5]: 33% | Population Hoechst High Intensity Objects (%) [5]: 11% | Population Membrane Permeable-Phenotype (%) [5]: 37% | Population Mitochondria Different-Phenotype (%) [5]: 7% | Population Mitotic Cells (%) [5]: 37% | Population Normal (%) [5]: 88% | Population Pyknosed Nuclei (%) [5]: 36% | Population Tubulin-Different-Phenotype (%) [5]: 50% | Total Cell Count [5]: 134 | Population Apoptotic (%) [6]: 50% | Population Fragmented Nuclei (%) [6]: 36% | Population Healthy Nuclei (%) [6]: 54% | Population Hoechst High Intensity Objects (%) [6]: 7% | Population Membrane Permeable-Phenotype (%) [6]: 13% | Population Mitochondria Different-Phenotype (%) [6]: 32% | Population Mitotic Cells (%) [6]: 50% | Population Normal (%) [6]: 92% | Population Pyknosed Nuclei (%) [6]: 9% | Population Tubulin-Different-Phenotype (%) [6]: 28% | Total Cell Count [6]: 92 | Population Apoptotic (%) [7]: 71% | Population Fragmented Nuclei (%) [7]: 27% | Population Healthy Nuclei (%) [7]: 50% | Population Hoechst High Intensity Objects (%) [7]: 9% | Population Membrane Permeable-Phenotype (%) [7]: 44% | Population Mitochondria Different-Phenotype (%) [7]: 2% | Population Mitotic Cells (%) [7]: 28% | Population Normal (%) [7]: 90% | Population Tubulin-Different-Phenotype (%) [7]: 76% | Total Cell Count [7]: 170 | Population Apoptotic (%) [8]: 81% | Population Fragmented Nuclei (%) [8]: 32% | Population Healthy Nuclei (%) [8]: 45% | Population Hoechst High Intensity Objects (%) [8]: 10% | Population Membrane Permeable-Phenotype (%) [8]: 20% | Population Mitochondria Different-Phenotype (%) [8]: 14% | Population Mitotic Cells (%) [8]: 18% | Population Normal (%) [8]: 89% | Population Pyknosed Nuclei (%) [8]: 22% | Population Tubulin-Different-Phenotype (%) [8]: 21% | Total Cell Count [8]: 135 | Population Apoptotic (%) [9]: 68% | Population Fragmented Nuclei (%) [9]: 31% | Population Healthy Nuclei (%) [9]: 34% | Population Hoechst High Intensity Objects (%) [9]: 18% | Population Membrane Permeable-Phenotype (%) [9]: 20% | Population Mitochondria Different-Phenotype (%) [9]: 3% | Population Mitotic Cells (%) [9]: 31% | Population Normal (%) [9]: 81% | Population Pyknosed Nuclei (%) [9]: 33% | Population Tubulin-Different-Phenotype (%) [9]: 56% | Total Cell Count [9]: 106 | Population Apoptotic (%) [10]: 80% | Population Fragmented Nuclei (%) [10]: 35% | Population Healthy Nuclei (%) [10]: 53% | Population Hoechst High Intensity Objects (%) [10]: 11% | Population Membrane Permeable-Phenotype (%) [10]: 28% | Population Mitochondria Different-Phenotype (%) [10]: 6% | Population Mitotic Cells (%) [10]: 20% | Population Normal (%) [10]: 88% | Population Pyknosed Nuclei (%) [10]: 10% | Population Tubulin-Different-Phenotype (%) [10]: 44% | Total Cell Count [10]: 105 | Population Apoptotic (%) [11]: 66% | Population Fragmented Nuclei (%) [11]: 38% | Population Healthy Nuclei (%) [11]: 39% | Population Hoechst High Intensity Objects (%) [11]: 10% | Population Membrane Permeable-Phenotype (%) [11]: 50% | Population Mitochondria Different-Phenotype (%) [11]: 10% | Population Mitotic Cells (%) [11]: 33% | Population Normal (%) [11]: 89% | Population Pyknosed Nuclei (%) [11]: 22% | Population Tubulin-Different-Phenotype (%) [11]: 81% | Total Cell Count [11]: 135 | Population Apoptotic (%) [12]: 95% | Population Fragmented Nuclei (%) [12]: 25% | Population Healthy Nuclei (%) [12]: 57% | Population Hoechst High Intensity Objects (%) [12]: 14% | Population Membrane Permeable-Phenotype (%) [12]: 35% | Population Mitochondria Different-Phenotype (%) [12]: 9% | Population Mitotic Cells (%) [12]: 4% | Population Normal (%) [12]: 85% | Population Pyknosed Nuclei (%) [12]: 17% | Population Tubulin-Different-Phenotype (%) [12]: 74% | Total Cell Count [12]: 145

From ChEMBL document CHEMBL4689842, “EUbOPEN Chemogenomics Library wave 1” (2021)
